ChEMBL document CHEMBL4414622, “Synthesis, Purification, and Selective β2-AR Agonist and Bronchodilatory Effects of Catecholic Tetrahydroisoquinolines from Portulaca oleracea” (J Nat Prod, 2019)
The source made the active and inactive calls. The calls are words filed in the database; no cut-off is given here.

Assays:
[1] = target: Beta-1 adrenergic receptor (Homo sapiens) (UniProt P08588); experiment: Agonist activity at human beta1 adrenergic receptor expressed in CHOK1 cells co-expressing Galpha15 assessed as increase in calcium influx by measuring fluorescence intensity at 100 uM by FLIPR assay relative to epinephrine; format: functional, cell-based
Chain of Beta-1 adrenergic receptor (Homo sapiens) (P08588 whole entry, looked up): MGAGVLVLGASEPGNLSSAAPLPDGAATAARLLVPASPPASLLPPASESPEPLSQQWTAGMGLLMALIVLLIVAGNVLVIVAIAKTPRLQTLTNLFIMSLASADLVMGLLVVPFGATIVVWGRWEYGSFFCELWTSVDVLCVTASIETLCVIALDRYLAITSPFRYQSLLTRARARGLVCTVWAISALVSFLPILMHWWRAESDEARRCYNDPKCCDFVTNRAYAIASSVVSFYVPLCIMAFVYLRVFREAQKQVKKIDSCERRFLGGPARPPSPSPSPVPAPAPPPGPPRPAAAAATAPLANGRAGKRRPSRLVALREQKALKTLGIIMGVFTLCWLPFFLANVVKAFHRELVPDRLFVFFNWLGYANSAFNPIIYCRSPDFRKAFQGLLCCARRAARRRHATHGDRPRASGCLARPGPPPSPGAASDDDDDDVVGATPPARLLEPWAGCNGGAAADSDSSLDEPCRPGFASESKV
Method in brief: (§1)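 Stably transfected CHO-K1/Gα15 lines (ADRB1, ADRB2 or ADRA1B) grown in Ham's F12 with 10% FBS, Zeocin and Hygromycin B at 37 °C. Seeded 1.5 × 10⁴ cells/well, 18 h, then Calcium 4 dye 1 h at 37 °C and 15 min room temperature. Compound (100 μM) added at 21 s of a 120 s FLIPR Tetra read. Stocks were 100 mM in DMSO, diluted in HBSS/20 mM HEPES pH 7.4. n = 4.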

[2] = target: T1, Alpha-1B adrenergic receptor (Homo sapiens) (UniProt P35368); experiment: Agonist activity at human alpha1 beta adrenergic receptor expressed in CHOK1 cells co-expressing Galpha15 assessed as increase in calcium influx by measuring fluorescence intensity at 100 uM by FLIPR assay relative to epinephrine; format: functional, cell-based; method in brief: as §1
T1 sequence (whole entry): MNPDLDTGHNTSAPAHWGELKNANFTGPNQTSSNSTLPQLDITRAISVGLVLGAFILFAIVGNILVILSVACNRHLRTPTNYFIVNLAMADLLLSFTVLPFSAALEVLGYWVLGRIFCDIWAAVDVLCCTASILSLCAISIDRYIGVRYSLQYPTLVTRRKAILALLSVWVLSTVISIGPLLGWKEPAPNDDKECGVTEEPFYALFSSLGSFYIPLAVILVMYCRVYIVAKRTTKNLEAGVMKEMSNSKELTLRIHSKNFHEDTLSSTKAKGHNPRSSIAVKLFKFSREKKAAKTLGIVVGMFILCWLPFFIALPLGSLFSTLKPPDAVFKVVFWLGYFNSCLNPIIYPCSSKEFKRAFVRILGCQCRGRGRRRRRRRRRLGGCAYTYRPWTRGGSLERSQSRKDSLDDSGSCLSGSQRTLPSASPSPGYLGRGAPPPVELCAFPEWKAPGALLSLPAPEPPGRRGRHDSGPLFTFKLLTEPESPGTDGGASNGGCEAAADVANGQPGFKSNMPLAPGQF

[3] = target: Beta-2 adrenergic receptor (Homo sapiens) (UniProt P07550); experiment: Agonist activity at human beta2 adrenergic receptor expressed in CHOK1 cells co-expressing Galpha15 assessed as increase in calcium influx by measuring fluorescence intensity at 100 uM by FLIPR assay relative to isoproterenol; format: functional, cell-based; method in brief: as §1
Chain of Beta-2 adrenergic receptor (Homo sapiens) (P07550 whole entry, looked up): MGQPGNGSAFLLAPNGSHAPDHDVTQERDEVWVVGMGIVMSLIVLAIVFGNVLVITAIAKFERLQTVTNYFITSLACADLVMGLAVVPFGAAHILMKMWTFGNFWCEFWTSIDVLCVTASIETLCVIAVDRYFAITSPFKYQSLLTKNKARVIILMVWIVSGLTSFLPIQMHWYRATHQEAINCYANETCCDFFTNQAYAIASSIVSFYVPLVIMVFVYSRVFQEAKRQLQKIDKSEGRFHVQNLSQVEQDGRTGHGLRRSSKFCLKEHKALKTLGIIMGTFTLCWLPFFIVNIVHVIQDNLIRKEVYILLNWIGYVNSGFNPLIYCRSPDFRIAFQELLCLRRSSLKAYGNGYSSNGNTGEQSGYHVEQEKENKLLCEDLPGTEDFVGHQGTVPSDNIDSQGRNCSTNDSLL

[4] = target: Beta-2 adrenergic receptor (Cavia porcellus, UniProt Q8K4Z4); experiment: Agonist activity at beta2 adrenergic receptor in guinea pig tracheal smooth muscle assessed as inhibition of histamine-induced tracheal smooth muscle contraction by measuring spasmolysis in absence of beta adrenergic receptor antagonist propranolol
Chain of Beta-2 adrenergic receptor (Q8K4Z4 whole entry): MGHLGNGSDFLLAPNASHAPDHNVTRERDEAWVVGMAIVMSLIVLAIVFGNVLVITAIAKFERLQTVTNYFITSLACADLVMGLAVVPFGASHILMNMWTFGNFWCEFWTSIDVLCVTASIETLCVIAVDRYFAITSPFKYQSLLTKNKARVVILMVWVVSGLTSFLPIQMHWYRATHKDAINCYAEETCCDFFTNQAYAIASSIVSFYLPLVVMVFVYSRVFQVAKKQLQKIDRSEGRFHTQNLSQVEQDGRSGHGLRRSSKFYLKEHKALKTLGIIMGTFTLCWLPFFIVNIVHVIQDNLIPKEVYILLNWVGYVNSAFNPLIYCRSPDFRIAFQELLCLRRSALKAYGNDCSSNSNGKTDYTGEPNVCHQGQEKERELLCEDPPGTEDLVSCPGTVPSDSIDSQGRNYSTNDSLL

[5] = target: Beta-2 adrenergic receptor (Cavia porcellus) (UniProt Q8K4Z4); experiment: Agonist activity at beta2 adrenergic receptor in guinea pig tracheal smooth muscle assessed as inhibition of histamine-induced tracheal smooth muscle contraction by measuring spasmolysis preincubated for 15 mins in presence of beta adrenergic receptor antagonist propranolol followed by histamine addition
Chain of Beta-2 adrenergic receptor (Cavia porcellus) (Q8K4Z4 whole entry, looked up): as the sequence (Q8K4Z4 whole entry) above

SMILES | Activity [1] | Activity [2] [%] | Activity [3] | EC50 [4] [nM] | inhibition [5]
OCc1ccc(C2=NCCc3cc(O)c(O)cc32)o1 | -10.4% | 13.7 | – | – | –
Oc1cc2c(cc1O)C(c1ccco1)=NCC2 | 73.5% | 13.4 | – | – | –
COc1cc(C2NCCc3cc(O)c(O)cc32)ccc1O (stereo unspecified) | inactive | 11.8 | inactive | – | –
CC1NCCc2cc(O)c(O)cc21 (stereo unspecified) | -11.4% | 22.1 | 2.91% | – | –
CC(C)NCC(O)c1ccc(O)c(O)c1 (stereo unspecified) [ISOPROTERENOL] | – | – | – | 7.9 | –
COc1ccc(C2NCCc3cc(O)c(O)cc32)cc1 (stereo unspecified) | inactive | 18.5 | inactive | – | –
CC(C)CC1NCCc2cc(O)c(O)cc21 (stereo unspecified) | inactive | 7.7 | 64.5% | 2800 | Dose-dependent effect
C[C@@H]1NCCc2cc(O)c(O)cc21 | -9.5% | 19.2 | – | – | –
CC(C)C[C@H]1NCCc2cc(O)c(O)cc21 | inactive | 20.5 | – | – | –
COc1cc(C2NCCc3cc(O)c(O)cc32)cc(OC)c1OC (stereo unspecified) | inactive | 20.5 | inactive | – | –
Oc1ccc(C2NCCc3cc(O)c(O)cc32)cc1O (stereo unspecified) | inactive | 16.6 | inactive | – | –
Oc1cc2c(cc1O)CCN=C2 | -6.22% | 24.2 | – | – | –
OCc1ccc(C2NCCc3cc(O)c(O)cc32)o1 (stereo unspecified) | -20.3% | 22.3 | -11.1% | – | –
CC1=NCCc2cc(O)c(O)cc21 | -6.31% | 15.9 | – | – | –
Oc1cc2c(cc1O)C(c1ccco1)NCC2 (stereo unspecified) | -35.3% | 15.6 | -9.23% | – | –

The next lines start with results.

Activity [1] | Activity [2] [%] | Activity [3] | EC50 [4] [nM] | SMILES | inhibition [5]
inactive | 31.9 | inactive | – | Oc1ccc(C2NCCc3cc(O)c(O)cc32)cc1 (stereo unspecified) | –
inactive | 51.5 | inactive | – | Oc1cc2c(cc1O)C(c1ccccc1)NCC2 (stereo unspecified) | –
inactive | 36.3 | inactive | – | COc1ccccc1C1NCCc2cc(O)c(O)cc21 (stereo unspecified) | –
inactive | 43.8 | inactive | – | Oc1cc2c(cc1O)C(c1cccc3ccccc13)NCC2 (stereo unspecified) | –
80.3% | 6.1 | – | – | Oc1cc2c(cc1O)[C@@H](Cc1ccccc1)NCC2 | –
inactive | 14.5 | inactive | – | Oc1cccc(C2NCCc3cc(O)c(O)cc32)c1 (stereo unspecified) | –
99.9% | 39.4 | 44.7% | 800 | Oc1cc2c(cc1O)C(Cc1ccccc1)NCC2 (stereo unspecified) | Dose-dependent effect
